From ChEMBL document CHEMBL5674889, “Enhanced JunD/RSK3 signalling due to loss of BRD4/FOXD3/miR-548d-3p axis determines BET inhibition resistance” (2020)
Activity calls are given as the source filed them.

Legend:
MDA-MB-231 [1] = experiment: Antiproliferative activity in human RPS6KA2-knockdown MDA-MB-231 cells assessed as cell growth at 1 uM by CCK-8 assay; type: functional, cell-based
BT-549 [2] = experiment: Antiproliferative activity in human FOXD3-knockdown BT-549 cells co-silenced with shRNA of RPS6KA2 assessed as cell growth at 1 uM by CCK-8 assay; type: functional, cell-based
BT-549 [3] = experiment: Antiproliferative activity in human JUND-knockdown BT-549 cells assessed as stronger tumor sphere formation at 1 uM by tumor sphere assay; type: functional, cell-based
MDA-MB-231 [4] = experiment: Antiproliferative activity in human JunD-overexpressing MDA-MB-231 cells assessed as cell growth in the presence of osimertinib at 1 uM by CCK-8 assay; type: functional, cell-based
Outline: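 Vector control, RSK3- or JunD-overexpressing cells seeded 3000/well, adhered overnight, then treated with JQ1 alone or combined with kinase inhibitors for 48 h; growth by CCK-8, normalized to DMSO control; triplicates, mean ± SD.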

MDA-MB-231 [5] = experiment: Antiproliferative activity in human MDA-MB-231 cells assessed as cell growth for 48 hrs in the presence of osimertinib at 1 uM by CCK-8 assay; type: functional, cell-based
Outline: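 Cells seeded 3000/well, adhered overnight, treated with JQ1 (1 μM) with or without osimertinib (1 μM) for 48 h; growth by CCK-8 kit, normalized to DMSO-treated control; triplicates, mean ± SD, one-way ANOVA.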

HEK-293T = experiment: Effect on induction of RPS6KA2 transcription in human HEK293T cells transfected with RPS6KA2 assessed as luciferase activity at 1 uM for 6 hrs by Luciferase reporter assay; type: functional, cell-based
Outline: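 HEK293T were transfected with wild-type or mutant RPS6KA2 enhancer luciferase construct, ± JUND co-transfection (FuGene 6, 24 h). Cells then treated with DMSO or JQ1 1 μM for 6 h. Dual-luciferase activity expressed as fold over vector control; three experiments in triplicate.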

[6] = target: T1, Transcription factor JunD (Homo sapiens) (UniProt P17535); experiment: Binding affinity of JunD in human BT-549 cells assessed RPS6KA2 expression at 1 uM for 24 hrs by ChIP analysis; type: cell-based
T1 sequence (whole entry): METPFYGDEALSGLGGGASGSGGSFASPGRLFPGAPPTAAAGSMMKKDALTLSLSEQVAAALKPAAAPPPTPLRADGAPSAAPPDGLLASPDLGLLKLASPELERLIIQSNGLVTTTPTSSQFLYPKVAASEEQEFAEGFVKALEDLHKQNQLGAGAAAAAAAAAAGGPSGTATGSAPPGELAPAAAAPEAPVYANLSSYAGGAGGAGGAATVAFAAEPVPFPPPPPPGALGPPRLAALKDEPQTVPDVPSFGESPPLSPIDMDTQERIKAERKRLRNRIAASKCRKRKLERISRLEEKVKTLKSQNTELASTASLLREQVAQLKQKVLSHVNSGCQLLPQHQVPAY

Measured: Activity

Cc1sc2c(c1C)C(c1ccc(Cl)cc1)=N[C@@H](CC(=O)OC(C)(C)C)c1nnc(C)n1-2
active: all assays above
